{"source": "ChEMBL document CHEMBL3286264", "about": "“Discovery of novel and selective SIRT6 inhibitors” (J Med Chem, 2014)", "key": {"[1]": {"molecular_target": "T1, NAD-dependent protein deacylase sirtuin-6 (Homo sapiens, UniProt Q8N6T7)", "T1 sequence (Q8N6T7 whole entry)": "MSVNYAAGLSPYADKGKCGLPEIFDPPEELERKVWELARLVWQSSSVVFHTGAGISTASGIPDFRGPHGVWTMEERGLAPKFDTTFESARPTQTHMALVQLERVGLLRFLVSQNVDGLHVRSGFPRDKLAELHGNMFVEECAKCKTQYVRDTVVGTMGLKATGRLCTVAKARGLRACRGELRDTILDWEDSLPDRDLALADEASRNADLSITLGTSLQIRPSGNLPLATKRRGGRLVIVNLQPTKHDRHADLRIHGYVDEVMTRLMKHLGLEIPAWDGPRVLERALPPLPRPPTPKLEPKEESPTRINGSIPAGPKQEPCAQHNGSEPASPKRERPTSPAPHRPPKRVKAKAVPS", "assay": "Inhibition of SIRT6 (unknown origin) at 200 uM by fluorescence-based assay"}, "[2]": {"molecular_target": "T2, NAD-dependent protein deacetylase sirtuin-1 (Homo sapiens, UniProt Q96EB6)", "T2 sequence (Q96EB6 whole entry)": "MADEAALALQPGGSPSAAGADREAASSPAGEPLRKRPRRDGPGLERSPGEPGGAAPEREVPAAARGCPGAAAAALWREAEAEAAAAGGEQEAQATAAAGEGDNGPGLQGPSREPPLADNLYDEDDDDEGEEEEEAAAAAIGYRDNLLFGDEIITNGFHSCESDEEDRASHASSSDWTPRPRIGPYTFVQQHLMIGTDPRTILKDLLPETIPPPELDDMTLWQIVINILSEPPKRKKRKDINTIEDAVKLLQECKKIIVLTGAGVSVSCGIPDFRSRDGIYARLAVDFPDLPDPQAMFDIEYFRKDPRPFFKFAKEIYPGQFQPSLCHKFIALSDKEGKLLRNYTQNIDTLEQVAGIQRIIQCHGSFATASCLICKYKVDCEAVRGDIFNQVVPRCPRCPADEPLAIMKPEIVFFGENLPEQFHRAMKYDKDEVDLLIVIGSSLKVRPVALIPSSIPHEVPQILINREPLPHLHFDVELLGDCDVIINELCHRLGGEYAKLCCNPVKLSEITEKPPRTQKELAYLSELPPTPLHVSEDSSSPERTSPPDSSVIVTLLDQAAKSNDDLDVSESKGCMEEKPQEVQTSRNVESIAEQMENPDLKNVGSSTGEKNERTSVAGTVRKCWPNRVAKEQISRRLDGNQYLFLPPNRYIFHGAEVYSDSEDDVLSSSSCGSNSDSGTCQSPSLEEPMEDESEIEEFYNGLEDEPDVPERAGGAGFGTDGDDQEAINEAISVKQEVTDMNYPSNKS", "assay": "Inhibition of SIRT1 (unknown origin)", "in_short": "(§1)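 Deacetylase activity measured with commercial fluorescence-based SIRT1, SIRT2 or SIRT6 kits per manufacturer's instructions. Compounds from 50 mM DMSO stocks, tested from 8 μM to 5 mM. IC50 derived by logarithmic nonlinear regression. Three independent determinations per compound.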"}, "[3]": {"molecular_target": "T3, NAD-dependent protein deacetylase sirtuin-2 (Homo sapiens, UniProt Q8IXJ6)", "T3 sequence (Q8IXJ6 whole entry)": "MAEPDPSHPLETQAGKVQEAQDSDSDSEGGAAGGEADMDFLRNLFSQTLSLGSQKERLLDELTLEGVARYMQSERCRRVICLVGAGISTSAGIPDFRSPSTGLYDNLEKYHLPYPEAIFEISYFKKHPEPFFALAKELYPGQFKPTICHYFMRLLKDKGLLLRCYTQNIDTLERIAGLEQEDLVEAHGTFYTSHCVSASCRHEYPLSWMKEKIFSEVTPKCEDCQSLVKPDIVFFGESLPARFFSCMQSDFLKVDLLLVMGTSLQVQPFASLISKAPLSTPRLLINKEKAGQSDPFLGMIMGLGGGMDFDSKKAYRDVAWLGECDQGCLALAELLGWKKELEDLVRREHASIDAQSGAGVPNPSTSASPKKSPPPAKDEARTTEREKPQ", "assay": "Inhibition of SIRT2 (unknown origin)", "in_short": "as §1"}, "Homo sapiens [4]": {"species": "Homo sapiens", "assay": "Selectivity ratio of IC50 for SIRT2 (unknown origin) to IC50 for SIRT6 (unknown origin)", "in_short": "as §1"}, "Homo sapiens [5]": {"species": "Homo sapiens", "assay": "Selectivity ratio of IC50 for SIRT1 (unknown origin) to IC50 for SIRT6 (unknown origin)", "in_short": "as §1"}, "[6]": {"molecular_target": "T1, NAD-dependent protein deacylase sirtuin-6", "assay": "Inhibition of SIRT6 (unknown origin)", "in_short": "as §1"}, "BXPC-3 [7]": {"tested_on": "BXPC-3", "assay": "Inhibition of PMA-induced TNF-alpha secretion in human BxPC3 cells at 100 uM incubated for overnight prior to stimulation of PMA for 24 hrs by ELISA", "type": "functional", "conditions": "BXPC-3, 24 h", "in_short": "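BxPC-3 cells (3 × 10^5/well) allowed to adhere 24 h, then incubated overnight with 100 μM compound or vehicle. Stimulated 24 h with 25 ng/mL PMA. TNF-α in supernatants measured by DuoSet ELISA. Expressed as % inhibition.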"}, "BXPC-3 [8]": {"tested_on": "BXPC-3", "assay": "Increase in GLUT1 expression in human BxPC3 cell surface at 100 uM after 24 hrs by flow cytometry", "type": "functional, cell-based", "in_short": "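BxPC-3 cells plated 4 × 10^5 per well, allowed to adhere 24 h, then exposed 24 h to 100 μM compound or DMSO vehicle. Cells trypsinized, fixed 10 min in 100% methanol at −20 °C, stained with anti-GLUT-1 antibody then anti-mouse IgG2a (each 30 min, 4 °C). Analysed by flow cytometry, 10.000 events/sample.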"}, "[9]": {"molecular_target": "T1, NAD-dependent protein deacylase sirtuin-6", "assay": "Inhibition of SIRT6 in human BxPC3 cells assessed as increase in H3K9 acetylation at 100 uM after 18 hrs by immunoblot analysis", "type": "cell-based", "conditions": "BXPC-3", "in_short": "(§2)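 BxPC-3 cells plated 4 × 10^5 per well, adhered 24 h, then given 100 μM compound or matching DMSO (final DMSO 2–6‰) for varying times. Lysates (30 μg) resolved on 15% SDS-PAGE and immunoblotted for acetyl-H3K9 and total H3 with ECL. Acetyl-H3K9 normalized to total H3 and expressed as % versus vehicle-treated cells.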"}, "L6": {"tested_on": "L6", "assay": "Increase in [14C]-2-deoxy-D-glucose uptake in rat L6 cells at 200 uM after 18 hrs by scintillation counting analysis relative to control", "type": "functional", "in_short": "(§3)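 Human BxPC-3 or rat L6 cells (6 × 10^5/well) treated in triplicate for 18 h with 200 μM (final) compound in complete medium. Uptake measured with 0.5 mM 2-deoxy-D-glucose/[14C]-2-deoxy-D-glucose (0.5 μCi/well) in KRH buffer for 5 min at 37 °C. Cells lysed in 0.1% SDS for scintillation counting. Uptake in presence of cytochalasin B plus phloretin subtracted. Expressed relative to untreated.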"}, "BXPC-3 [10]": {"tested_on": "BXPC-3", "assay": "Increase in [14C]-2-deoxy-D-glucose uptake in human BxPC3 cells at 200 uM after 18 hrs by scintillation counting analysis relative to control", "type": "functional", "in_short": "as §3"}, "[11]": {"molecular_target": "T1, NAD-dependent protein deacylase sirtuin-6", "assay": "Inhibition of SIRT6 in human BxPC3 cells assessed as increase in H3K9 acetylation at 100 uM after >18 hrs by immunoblot analysis", "type": "cell-based", "conditions": "BXPC-3", "in_short": "as §2"}, "BXPC-3 [12]": {"tested_on": "BXPC-3", "assay": "Increase in GLUT1 expression in human BxPC3 cells at 12.5 to 200 uM after 24 hrs by Western blotting analysis", "type": "functional, cell-based", "in_short": "(§4)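 BxPC-3 cells plated 4 × 10^5 per well and allowed to adhere 24 h. Treated either 24 h at the stated concentrations or for a time course at 200 μM. Lysed in Tris-HCl pH 7.5/NaCl/NP40 buffer. 30 μg protein run on 15% SDS-PAGE and transferred to PVDF. GLUT-1 and γ-tubulin detected by immunoblotting with ECL.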"}, "BXPC-3 [13]": {"tested_on": "BXPC-3", "assay": "Increase in GLUT1 expression in human BxPC3 cells at 200 uM after 6 hrs by Western blotting analysis", "type": "functional, cell-based", "in_short": "as §4"}}, "note": "Active and inactive are the calls of the source. The rule behind the calls is not given here.", "data": [{"smiles": "CC1(CCC(=O)O)NC(=O)NC1=O", "note": "(stereo unspecified)", "values": [{"measurement": "inhibition", "setting": "[1]", "value": "inactive"}]}, {"smiles": "O=C(NCc1nc(-c2cccnc2)n[nH]1)c1cnccn1", "values": [{"measurement": "IC50", "setting": "[2]", "value": 1470, "unit": "µM"}, {"measurement": "IC50", "setting": "[3]", "value": 2290, "unit": "µM"}, {"measurement": "Ratio IC50", "setting": "Homo sapiens [4]", "value": 1.71}, {"measurement": "Ratio IC50", "setting": "Homo sapiens [5]", "value": 1.1}, {"measurement": "IC50", "setting": "[6]", "value": 1340, "unit": "µM"}, {"measurement": "inhibition", "setting": "[1]", "value": 12, "unit": "%"}]}, {"smiles": "O=c1cc(-c2ccccc2)[nH]c(=O)[nH]1", "values": [{"measurement": "inhibition", "setting": "[1]", "value": "inactive"}]}, {"smiles": "NC(=O)c1ccc[n+](CCCCCC[n+]2cccc(C(N)=O)c2)c1", "values": [{"measurement": "inhibition", "setting": "[1]", "value": "inactive"}]}, {"smiles": "O=c1[nH]c(=O)c2cc(S(=O)(=O)Nc3ccc(Oc4cccnc4)cc3)ccc2[nH]1", "values": [{"measurement": "inhibition at 100 µM", "setting": "BXPC-3 [7]", "value": 73, "unit": "%"}, {"measurement": "IC50", "setting": "[2]", "value": 314, "unit": "µM"}, {"measurement": "Activity", "setting": "BXPC-3 [8]", "value": "Active"}, {"measurement": "inhibition", "setting": "[9]", "value": "Active"}, {"measurement": "fold change (FC)", "setting": "L6", "value": 1.98}, {"measurement": "IC50", "setting": "[3]", "value": 114, "unit": "µM"}, {"measurement": "Ratio IC50", "setting": "Homo sapiens [4]", "value": 1.07}, {"measurement": "fold change (FC)", "setting": "BXPC-3 [10]", "value": 1.3}, {"measurement": "inhibition", "setting": "[11]", "value": "inactive"}, {"measurement": "Ratio IC50", "setting": "Homo sapiens [5]", "value": 2.96}, {"measurement": "Activity", "setting": "BXPC-3 [12]", "value": "Active"}, {"measurement": "IC50", "setting": "[6]", "value": 106, "unit": "µM"}, {"measurement": "inhibition", "setting": "[1]", "value": 100, "unit": "%"}]}, {"smiles": "O=C(Nc1ccc(NS(=O)(=O)c2ccc(Oc3ccc([N+](=O)[O-])cc3)cc2)cc1)c1ccccc1", "values": [{"measurement": "inhibition", "setting": "[1]", "value": "inactive"}]}, {"smiles": "O=C(CSCc1ccc(Cl)c(Cl)c1)Nc1cnc(O)nc1O", "values": [{"measurement": "inhibition", "setting": "[1]", "value": "inactive"}]}, {"smiles": "CCOc1ccc(NC2SC(=O)NC2=O)cc1", "note": "(stereo unspecified)", "values": [{"measurement": "inhibition", "setting": "[1]", "value": "inactive"}]}, {"smiles": "Cc1nc(=O)c2c([nH]1)CC1CCC(C2)N1Cc1ccc2c(c1)CC(C)O2", "note": "(stereo unspecified)", "values": [{"measurement": "inhibition", "setting": "[1]", "value": "inactive"}]}, {"smiles": "O=C1NC(=O)C2(CCCCCC2)N1", "values": [{"measurement": "inhibition", "setting": "[1]", "value": "inactive"}]}, {"smiles": "O=C(Nc1ccc(O)c(C(=O)O)c1)c1cccc(NC(=O)c2ccco2)c1", "values": [{"measurement": "inhibition at 100 µM", "setting": "BXPC-3 [7]", "value": 50, "unit": "%"}, {"measurement": "IC50", "setting": "[2]", "value": 1580, "unit": "µM"}, {"measurement": "Activity", "setting": "BXPC-3 [8]", "value": "Active"}, {"measurement": "fold change (FC)", "setting": "L6", "value": 1.2}, {"measurement": "IC50", "setting": "[3]", "value": 751, "unit": "µM"}, {"measurement": "Ratio IC50", "setting": "Homo sapiens [4]", "value": 8.44}, {"measurement": "fold change (FC)", "setting": "BXPC-3 [10]", "value": 1.11}, {"measurement": "Ratio IC50", "setting": "Homo sapiens [5]", "value": 17.7}, {"measurement": "Activity", "setting": "BXPC-3 [12]", "value": "Active"}, {"measurement": "IC50", "setting": "[6]", "value": 89, "unit": "µM"}]}, {"smiles": "COc1ccc(OCC(O)Cn2c(NCCc3ccccc3)nc3c2c(=O)[nH]c(=O)n3C)cc1", "note": "(stereo unspecified)", "values": [{"measurement": "inhibition", "setting": "[1]", "value": "inactive"}]}, {"smiles": "O=C(CSc1nc[nH]n1)CSc1nc[nH]n1", "values": [{"measurement": "inhibition", "setting": "[1]", "value": "inactive"}]}, {"smiles": "N=C(Nc1ccccc1)SC1CC(=O)N(c2ccc(C(=O)O)cc2)C1=O", "note": "(racemic)", "values": [{"measurement": "inhibition at 100 µM", "setting": "BXPC-3 [7]", "value": 53, "unit": "%"}, {"measurement": "IC50", "setting": "[2]", "value": 3470, "unit": "µM"}, {"measurement": "inhibition", "setting": "[9]", "value": "Active"}, {"measurement": "fold change (FC)", "setting": "L6", "value": 1.55}, {"measurement": "IC50", "setting": "[3]", "value": 1740, "unit": "µM"}, {"measurement": "Ratio IC50", "setting": "Homo sapiens [4]", "value": 9.63}, {"measurement": "fold change (FC)", "setting": "BXPC-3 [10]", "value": 3.09}, {"measurement": "Activity", "setting": "BXPC-3 [13]", "value": "Active"}, {"measurement": "inhibition", "setting": "[11]", "value": "inactive"}, {"measurement": "Ratio IC50", "setting": "Homo sapiens [5]", "value": 19.1}, {"measurement": "IC50", "setting": "[6]", "value": 181, "unit": "µM"}, {"measurement": "inhibition", "setting": "[1]", "value": 66, "unit": "%"}]}]}
